SENP6 block: SENP6 protease inhibitors, primary screen, biochemical, luminescence, uHTS. Recombinant SENP6 catalytic domain, aminoluciferin luminescence. inhibition, % at 10 µM. 330,000 tested, 1.8% active;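 active means inhibition above about 50% at the single tested dose, limit read from the data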
Target sequence (Q9GZR1 628-1112 limits assumed): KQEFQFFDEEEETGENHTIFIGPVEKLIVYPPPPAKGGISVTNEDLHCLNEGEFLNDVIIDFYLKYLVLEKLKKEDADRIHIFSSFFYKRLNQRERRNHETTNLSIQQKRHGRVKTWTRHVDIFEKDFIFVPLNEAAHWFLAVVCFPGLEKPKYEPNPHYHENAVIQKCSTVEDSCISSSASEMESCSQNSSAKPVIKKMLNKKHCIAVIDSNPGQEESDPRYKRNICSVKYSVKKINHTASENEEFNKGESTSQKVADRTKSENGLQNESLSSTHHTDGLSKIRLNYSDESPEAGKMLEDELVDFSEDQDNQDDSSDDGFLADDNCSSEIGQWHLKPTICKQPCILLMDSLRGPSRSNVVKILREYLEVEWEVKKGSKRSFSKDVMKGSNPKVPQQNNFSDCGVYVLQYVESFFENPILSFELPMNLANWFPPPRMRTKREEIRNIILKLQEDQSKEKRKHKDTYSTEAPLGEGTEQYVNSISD
SENP8 block-1: human SENP8 protease inhibitors, primary screen, biochemical, fluorescence, Nedd8 protein substrate, uHTS. Sentrin-specific protease 8 (Homo sapiens), Q96LD8. recombinant SENP8. inhibition, % at 20 µM. 360,000 tested, 0.64% active; in the data active means inhibition mostly above about 40%, no sharp cut-off; inactive means mostly below about 27%
SENP1 inh: human SENP1 catalytic domain inhibitors, primary screen, biochemical, FRET, uHTS; recombinant SENP1 catalytic domain, CyPet-SUMO1-YPet FRET cleavage; 360,000 tested, 0.21% active; AID 624204, 2012; inhibition, % at 10 µM;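 active means inhibition at least 30% at 10 µM, raw YFP signal under a set limit, fluorescence ratio 0.5 to 1.5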
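material = recombinant human SENP1 catalytic domain, His6-tagged | quantity = 20 pM enzyme | reagent = 25 nM SUMO1 FRET substrate | compound dosing = 10 µM single point, 0.5% DMSO | timing = 50 min enzyme reaction, room temperature, light-protected | detection = FRET, CFP and YFP emission | control set = no-enzyme low, enzyme-DMSO high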
SENP7 block: SENP7 protease inhibitors, primary screen, biochemical, luminescence, uHTS. Sentrin-specific protease 7 (Homo sapiens), Q9BQF6. recombinant SENP7, Z-RLRGG-aminoluciferin luminescence, 40 min. 330,000 tested, 1.5% active. inhibition, % at 5 µM;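 active means inhibition above about 50% at the single test dose, limit read from the data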
SENP8 block-2: SENP8 protease inhibitors, primary screen, biochemical, luminescence | Sentrin-specific protease 8 (Homo sapiens), Q96LD8 | AID 2540, 2010 | 330,000 tested, 1.2% active | inhibition, % at 10 µM | purified SENP8, Z-RLRGG-aminoluciferin cleavage; in the data active means inhibition above about 50%
SENP8 conf: SENP8 protease inhibitors, retest, confirmation, biochemical, luminescence, single concentration | shares compounds with SENP7 block | Recombinant SENP8, Z-RLRGG-aminoluciferin luminescence, 60 min | 6,200 tested, 40% active | inhibition, % at 12.5 µM;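 active means mean inhibition across replicates above about 50%, limit read from the data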
SENP6 confirm: SENP6 protease inhibitors, confirmation, biochemical, luminescence, single concentration; shares compounds with SENP7 block; recombinant SENP6, Z-RLRGG-aminoluciferin luminescence; inhibition, % at 12.5 µM; 6,200 tested, 58% active; AID 488915, 2010
SENP7 confirm: SENP7 protease inhibitors, retest, confirmation, biochemical, luminescence, single concentration; recombinant SENP7, Z-RLRGG-aminoluciferin luminescence, 40 min; 6,200 tested, 69% active; inhibition, % at 12.5 µM; shares compounds with SENP7 block
Casp3 select: caspase-3 protease inhibitors, confirmation, selectivity assay for SENP inhibitor project, biochemical, single concentration; inhibition, % at 12.5 µM; shares compounds with SENP7 block; 6,200 tested, 60% active; purified caspase-3, Z-DEVD-aminoluciferin luminescence, 60 min; AID 488918, 2010;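 active means mean inhibition above about 50%, limit read from the data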
SENP luc ctr: interferes with luciferase luminescence in SENP counter-screen | Pre-incubated SENP8/Z-RLRGG-aminoluciferin, luciferase luminescence interference | 6,200 tested, 39% active | inhibition, % at 12.5 µM | shares compounds with SENP7 block;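 active means mean inhibition above about 50% when retested at one dose, limit read from the data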
Numbers stand for hits; - = inactive; . = not tested or not shown. This is a sample that favours compounds with a hit; in the whole collection about 2.5% have one here.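 How the source made its calls, unless noted: active means mean inhibition above about 50% in the one-dose retest (limit read from the data); inactive means the rest.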

SMILES | SENP6 block | SENP8 block-1 | SENP1 inh | SENP7 block | SENP8 block-2 | SENP8 conf | SENP6 confirm | SENP7 confirm | Casp3 select | SENP luc ctr
O=C(CSc1cccs1)Nc1ccc(Cl)cc1 | - | - | - | - | - | . | . | . | . | .
c1ccc(CSc2nc3ccccc3[nH]2)cc1 | - | - | - | 76.9 | 68.9 | 61.8 | 72.4 | 93.5 | 79.8 | -
CSc1ccccc1NC(=O)Nc1ccccc1Cl | - | - | - | - | - | . | . | . | . | .
Cc1nc(SCC(N)=O)[nH]c(=O)c1Cc1ccc(OC(C)C)cc1 | 63.6 | - | - | - | - | - | - | - | - | -
O=c1[nH]c(N/N=C\c2ccc(F)cc2)nc2ccccc12 | - | - | - | - | - | . | . | . | . | .
COCCN1C(=O)CCC1(C)c1nnnn1-c1ccc2c(c1)OCCO2 (centres undefined) | . | - | - | . | . | . | . | . | . | .
COC(=O)c1ccc(-c2nc3ccc(C)cc3o2)cc1 | - | - | - | 70.0 | - | - | - | - | - | -
Nc1[nH]n(-c2ccccc2)c(=O)c1N=Nc1ccc2c(c1)OCCO2 | 73 | - | - | 93 | 84 | - | 94 | 99 | 83 | -
Cc1ccc(NC(=O)c2ocnc2C)cc1Cl | 81 | - | - | 83 | 61 | 76 | 77 | 94 | 83 | -
NC1=Nc2cccc3cccc1c23 | 66 | - | - | - | - | - | - | - | - | -
CCOc1cc(/C=N/NC(N)=O)cc(Br)c1OCc1ccccc1F | - | - | - | - | - | . | . | . | . | .
COc1ccc(S(=O)(=O)N(C)C[C@H]2Oc3c(NS(=O)(=O)c4cn(C)cn4)cccc3C(=O)N([C@H](C)CO)C[C@@H]2C)cc1 | - | - | - | - | - | . | . | . | . | .
COc1ccccc1N1CCN(C(=O)C2CCC(CNS(=O)(=O)c3ccc(NC(C)=O)cc3)CC2)CC1 (centres undefined) | - | - | - | - | - | . | . | . | . | .
O=C(Nc1ccc2c(c1)OCCO2)c1cc2sccc2n1Cc1ccccc1 | - | - | - | - | - | . | . | . | . | .
O=C(Nc1nc(COc2ccccc2)cs1)C1CCC1 | 54 | - | - | - | - | - | - | - | - | -
Cc1coc(C)c1C(=O)Nc1ccc2ccccc2c1 | 66 | - | - | - | - | - | - | 79 | 52 | 60
O=C(N/N=C/c1ccc(F)cc1)c1ccc(Br)cc1 | - | - | - | - | - | . | . | . | . | .
Cc1ccc(CCN2CC(C(=O)NCc3ccc4c(c3)OCO4)CC2=O)cc1 (centres undefined) | 66.8 | - | - | - | - | - | - | - | - | -
Cc1ccccc1-c1nc(-c2ccc(NC(=O)c3cccs3)cc2)no1 | - | - | - | 50.9 | - | - | - | - | - | -
COc1ccc(CCCN2CCC(CN3CCNC(=O)C3=O)CC2)cc1OC | . | - | - | . | . | . | . | . | . | .
COc1ccc(C(=O)NC(C)CCc2ccccc2)cc1[N+](=O)[O-] (centres undefined) | - | - | - | - | - | . | . | . | . | .
Cc1ccnc(Nc2nc(-c3ccc(O)c(O)c3)cs2)c1 | - | - | - | - | - | . | . | . | . | .
CCCOc1ccc(C(=O)Nc2ccc(Cl)cn2)cc1 | 78 | - | - | 84 | 71 | - | - | 50 | - | -
CC(=O)Oc1ccc(-c2csc(Nc3cccc(C)n3)n2)cc1 | 72.8 | - | - | 87.1 | 87.1 | - | - | 55.3 | 70.2 | -
O=C(Oc1ccc2ccccc2c1Cl)N1CCCCCC1 | 76 | - | - | 53 | 54 | 71 | 70 | 87 | - | -
SMILES | SENP6 block | SENP8 block-1 | SENP1 inh | SENP7 block | SENP8 block-2 | SENP8 conf | SENP6 confirm | SENP7 confirm | Casp3 select | SENP luc ctr
O=[N+]([O-])c1ccc2c(c1)-c1ccccc1C2=NO | . | - | - | . | . | . | . | . | . | .
COC(=O)c1c(N)sc(C(=O)NCCc2ccccc2)c1C | 88 | - | - | 89 | 75 | 85 | 82 | 95 | 89 | 85
O=c1[nH]c(/C=C/c2ccccc2Cl)nc2ccccc12 | 76.7 | - | - | 94.0 | 76.4 | - | - | 60.5 | - | -
CC(C)COc1ccc(/C=C2/Sc3ccccc3C2=O)cc1 | 96 | - | - | 95 | 94 | - | - | - | - | -
Cc1nn(C(C)C(=O)Nc2ccc(Cl)cn2)c(C)c1[N+](=O)[O-] (centres undefined) | - | - | - | 80 | - | - | - | - | - | -
CCCCNC(=O)C1(C)CCCCCN1Cc1cccc2c(OC)cc(C(=O)OCC)cc12 (centres undefined) | . | - | - | . | . | . | . | . | . | .
COc1cccc(-c2nnc(NC(=O)c3cccc(F)c3)o2)c1 | 60 | - | - | - | 56 | - | - | - | - | -
Cc1nc(NC(=O)c2csc3ccccc23)sc1C | 69 | - | - | 77 | 50 | - | 73 | 95 | 51 | -
Cc1ccc(NC(=O)CN2C(=O)S/C(=C/c3ccc(O)c([N+](=O)[O-])c3)C2=O)cc1C | - | - | - | - | - | . | . | . | . | .
NS(=O)(=O)c1ccc(N/N=C/c2ccc(C(=O)O)cc2)c([N+](=O)[O-])c1 | - | - | - | - | - | . | . | . | . | .
CCCCN1C(C(=O)Nc2ncccn2)=C(O)c2ccccc2S1(=O)=O | - | - | - | - | - | . | . | . | . | .
Cc1cccc(Nc2nc(-c3ccc(O)c(O)c3)cs2)n1 | 65 | - | - | - | - | - | - | 71 | - | 67
CC(C)C[C@H](NC(=O)OC(C)(C)C)C(=O)N/N=C/c1ccc2nccnc2c1 | - | - | - | 51 | - | - | - | - | - | -
CC(=O)Nc1ccc(-c2cn3c(n2)SCC3)cc1 | - | - | - | - | - | . | . | . | . | .
